Assay results published in ChEMBL document CHEMBL4622976, “Development of pH/Glutathione-Responsive Theranostic Agents Activated by Glutathione S-Transferase π for Human Colon Cancer” (J Med Chem, 2020).
Activity calls are given as the source filed them. The rule behind the calls is not given here.

Assays:
[1] = Drug localization in tumor of intra-operative mouse xenografted with human HT-29/Luc cells at 40 mg/kg, iv measured over 7 hrs post dose by fluorescence imaging assay; assay type: ADME, organism-based, Neoplasm; conditions: in vivo
[2] = Drug metabolism assessed as GSTpi (unknown origin) mediated compound fluorescence activation at 1 uM in presence of 100 uM serine by HPLC analysis; assay type: ADME; conditions: human
How it was run: (§1)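 Selectivity test: compound (1 µM) with catalytic GSTπ and each analyte in water with 1% (v/v) DMSO at pH 4.0, 37 °C for 0.5 h. Analytes were cations at 1 mM; amino acids, vitamin C, Na2S and GSH at 100 µM. Readout was fluorescence emission spectra (excitation 440 nm, recorded 450–650 nm).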

[3] = Drug metabolism assessed as GSTpi (unknown origin) mediated compound fluorescence activation at 1 uM in presence of 100 uM arginine by HPLC analysis; assay type: ADME; conditions: human; how it was run: as §1
[4] = Toxicity in ICR mouse assessed as induction of abnormality in body weight level at 240 mg/kg, ip for 14 days; assay type: organism-based; conditions: in vivo, 336 h
How it was run: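 Female ICR mice (n = 10 per group) given a single intraperitoneal dose at 240.0, 300.0, 375.0, 468.8 or 585.9 mg/kg, or vehicle. Deaths recorded at 1 h, 4 h and daily through day 14. Body weight, drinking, eating and activity observed for abnormality; LD50 derived from mortality.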

[5] = Drug metabolism assessed as GSTpi (unknown origin) mediated compound fluorescence activation at 1 uM in presence of 1 mM Al3+ by HPLC analysis; assay type: ADME; conditions: human; how it was run: as §1
HT-29 [6] = test: Antitumor activity against human HT-29 cells xenografted in nude BALB/c mouse assessed as tumor weight level at 40 mg/kg, ip dosed every day for 21 days (reference value: 1.49 +/- 0.27 g); assay type: functional
HT-29 [7] = test: Antitumor activity against human HT-29 cells xenografted in nude BALB/c mouse assessed as reduction in tumor volume at 40 mg/kg, ip dosed every day for 21 days; assay type: functional, organism-based
[8] = Drug metabolism assessed as GSTpi (unknown origin) mediated compound fluorescence activation at 1 uM in presence of 100 uM lysine by HPLC analysis; assay type: ADME; conditions: human; how it was run: as §1
[9] = Drug uptake in human HT-29 cells at 1 uM measured within 10 mins by confocal fluorescence microscopy; assay type: ADME, cell-based; conditions: ht-29, 10 min
How it was run: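 Cells were seeded at 2×10^5 in glass-bottom dishes and allowed to attach. Medium was then replaced with DMEM containing 1 µM compound. Confocal images were taken every minute for 60 min with a 40× water objective, 405 nm laser and 480–530 nm filter. Intracellular fluorescence intensity was quantified.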

HT-29 [10] = test: Antiproliferative activity against human HT-29 cells by MTT assay; assay type: functional, cell-based
How it was run: (§2)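 MTT assay. Cells were grown in DMEM/RPMI 1640 with 10% FBS, penicillin and streptomycin at 37 °C under 5% CO2. After a PBS wash, cells got 0.5 mg/mL MTT for 3 h at 37 °C. Formazan was dissolved in DMSO and absorbance read at 570 nm. Inhibition was expressed as a percentage and IC50 calculated. Means ± SD come from three separate experiments.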

[11] = Toxicity in ICR mouse assessed as induction of animal survival rate at 240 mg/kg, ip measured after 14 days; assay type: organism-based; conditions: in vivo
How it was run: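 Female ICR mice, randomised, n = 10 per group. Single intraperitoneal dose of 240.0, 300.0, 375.0, 468.8 or 585.9 mg/kg, or vehicle. Deaths recorded at 1 h, 4 h, days 1–4 and days 5–14. Body weight, drinking, eating and activity observed over 14 days. Survival percentage taken on day 14; LD50 derived from the dose–mortality data.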

HepG2 = test: Antiproliferative activity against human HepG2 cells by MTT assay; assay type: functional, cell-based; how it was run: as §2
HT-29 [12] = test: Induction of apoptosis in human HT-29 cells at 1 uM incubated for 72 hrs by FITC-AnnexinV/PI staining based flow cytometry relative to control; assay type: functional
How it was run: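 HT29 cells were cultured 12 h, then exposed to compound (0.4, 1.0, 2.5 µM) or vehicle for 72 h. Harvested cells were stained with Annexin V and PI, and apoptotic cell percentages measured by flow cytometry. Means ± SD come from three separate experiments.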

With COc1cc(-c2nc(NC(=O)OCC3=CCCCC3=O)cc3c2[nH]c2ccccc23)cc(OC)c1OC the Drug uptake [1] was “Active”, the Drug metabolism [2] was “Metabolite_Notdetected” and the Drug metabolism [3] was “Metabolite_Notdetected”. For the same molecule, the Activity [4] was “Non-Toxic”, the Drug metabolism [5] was “Metabolite_Notdetected” and the Activity (HT-29 [6]) was 0.48 g. For the same molecule, the Activity (HT-29 [7]) was “Active”, the Drug metabolism [8] was “Metabolite_Notdetected” and the Drug uptake [9] was “Active”. It also gave an IC50 (HT-29 [10]) of 0.92 µM, a survival at 336 h [11] of 100% and an IC50 (HepG2) of 1.57 µM. For the same molecule, the Activity (HT-29 [12]) was 36.8%.
